Measured values reported in ChEMBL document CHEMBL4368878 (Medchemcomm, 2018).
pKi: −log10 of the molar value. The source made the active and inactive calls. No cut-off for these calls is given here.

Columns and labels:
[1] = target: T1, Cannabinoid receptor 2 (Homo sapiens, UniProt P34972); test: Displacement of [3H]CP55940 from recombinant human CB2 receptor expressed in HEK293 cell membranes measured after 90 mins
Procedure, shortened: (§1)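 Membranes from HEK-293 cells stably expressing human recombinant CB1 (Bmax 2.5 pmol/mg protein) or CB2 (Bmax 4.7 pmol/mg protein). [3H]-CP-55,940 was used at 0.14 nM for CB1 (Kd 0.18 nM) and 0.084 nM for CB2 (Kd 0.31 nM), with increasing test concentrations, 90 min at 30 °C. Non-specific binding was set with 10 μM WIN 55212-2. Ki came from IC50 via Cheng–Prusoff; n ≥ 3, mean ± SEM. SI = CB1 Ki / CB2 Ki.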

[2] = target: T1, Cannabinoid receptor 2; test: Displacement of [3H]CP55940 from recombinant human CB2 receptor expressed in HEK293 cell membranes at 10 uM measured after 90 mins relative to control
[3] = target: Cannabinoid receptor 1 (CB1) (Homo sapiens, UniProt P21554); test: Displacement of [3H]CP55940 from recombinant human CB1 receptor expressed in HEK293 cell membranes at 10 uM measured after 90 mins relative to control; settings: probe [3H]CP55940
Sequence of Cannabinoid receptor 1 (CB1) (P21554 whole entry): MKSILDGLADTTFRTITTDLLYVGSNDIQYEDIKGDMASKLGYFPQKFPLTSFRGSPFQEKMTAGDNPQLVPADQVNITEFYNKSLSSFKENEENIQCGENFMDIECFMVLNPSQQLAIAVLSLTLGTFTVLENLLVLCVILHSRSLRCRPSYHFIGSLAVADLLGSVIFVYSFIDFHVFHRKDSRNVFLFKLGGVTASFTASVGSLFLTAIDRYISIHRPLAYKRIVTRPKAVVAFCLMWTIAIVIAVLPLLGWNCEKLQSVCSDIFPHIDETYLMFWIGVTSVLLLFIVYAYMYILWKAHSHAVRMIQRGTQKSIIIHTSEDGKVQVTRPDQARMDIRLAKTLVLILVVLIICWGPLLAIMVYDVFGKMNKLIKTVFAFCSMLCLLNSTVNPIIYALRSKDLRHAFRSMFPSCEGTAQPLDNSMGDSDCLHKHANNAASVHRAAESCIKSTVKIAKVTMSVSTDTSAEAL

[4] = target: Cannabinoid receptor 1 (Homo sapiens, UniProt P21554); test: Displacement of [3H]CP55940 from recombinant human CB1 receptor expressed in HEK293 cell membranes measured after 90 mins; procedure, shortened: as §1
Sequence of Cannabinoid receptor 1 (P21554 whole entry): as above

[5] = species on record: Homo sapiens; test: Selectivity index, ratio of Ki for displacement of [3H]CP55940 from recombinant human CB1 receptor expressed in HEK293 cell membranes to Ki for displacement of [3H]CP55940 from recombinant human CB2 receptor expressed in HEK293 cell membranes; procedure, shortened: as §1
[6] = target: T1, Cannabinoid receptor 2; test: Antagonist/inverse agonist activity at recombinant human CB2 receptor expressed in HEK293 cell membranes assessed as increase in NKH-477-induced cAMP accumulation preincubated followed by CB2 agonist JWH-133 addition and measured after 30 mins by luminescence assay; format: functional, cell-based
[7] = target: T1, Cannabinoid receptor 2; test: Antagonist/inverse agonist activity at recombinant human CB2 receptor expressed in HEK293 cell membranes assessed as increase in NKH-477-induced cAMP accumulation measured after 30 mins by luminescence assay; format: functional, cell-based

T1 sequence (P34972 whole entry): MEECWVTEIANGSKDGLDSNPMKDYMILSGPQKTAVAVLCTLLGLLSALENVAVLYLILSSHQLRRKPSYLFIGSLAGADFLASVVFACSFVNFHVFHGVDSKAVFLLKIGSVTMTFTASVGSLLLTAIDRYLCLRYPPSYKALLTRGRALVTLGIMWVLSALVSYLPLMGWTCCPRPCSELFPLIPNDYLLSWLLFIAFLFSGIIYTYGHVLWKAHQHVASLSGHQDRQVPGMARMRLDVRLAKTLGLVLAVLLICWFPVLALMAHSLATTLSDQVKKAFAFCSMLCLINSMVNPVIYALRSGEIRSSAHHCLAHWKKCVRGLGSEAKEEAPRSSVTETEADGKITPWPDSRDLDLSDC

Row | Structure (SMILES) | pKi [1] | inhibition [2] [%] | inhibition at 1.5 h, 10 µM [3] [%] | pKi [4] | Ratio Ki [5] | Activity [6] | Activity [7]
1 | Clc1ccc2c(c1)nc(Cn1nc3ccccc3n1)n2CC[C@@H]1CCCN2CCCC[C@H]12 | < 5.00 | 10.1 | 17.6 | < 5.00 | – | – | –
2 | CCN(CC)CCCn1c(Cn2nc3ccccc3n2)nc2cc(C(C)=O)ccc21 | < 5.00 | 17.5 | 15 | < 5.00 | – | – | –
3 | COCCn1c(Cc2ccc(Cl)c(Cl)c2)nc2cc(C(F)(F)F)ccc21 | 5.00 | 53.8 | 41.4 | < 5.00 | > 1 | – | –
4 | COc1ccc(Cc2nc3cc(C(F)(F)F)ccc3n2C[C@@H]2CCCN3CCCC[C@H]23)cc1 | < 5.00 | 19.7 | 5.5 | < 5.00 | – | – | –
5 | CCCCn1c(Cc2ccc(Cl)c(Cl)c2)nc2cc(C(F)(F)F)ccc21 | 6.43 | 94.3 | 53.9 | 5.00 | 27 | Active | Active
6 | COc1ccc(Cc2nc3cc(C(C)=O)ccc3n2C[C@@H]2CCCN3CCCC[C@H]23)cc1 | < 5.00 | 15.6 | 47.6 | < 5.00 | – | – | –
7 | CCN(CC)CCCn1c(Cc2ccc(OC)cc2)nc2cc(C(F)(F)F)ccc21 | < 5.00 | 16.8 | 19.2 | < 5.00 | – | – | –
8 | CCN(CC)CCn1c(-c2ccc(OC)cc2)nc2cc(C(F)(F)F)ccc21 | < 5.00 | 46.9 | 1.95 | < 5.00 | – | – | –
